Experimental data from ChEMBL document CHEMBL5634209, “Computational design, synthesis, and assessment of 3-(4-(4-(1,3,4-oxadiazol-2-yl)-1H-imidazol-2-yl)phenyl)-1,2,4-oxadiazole derivatives as effective epidermal growth factor receptor inhibitors: a prospective strategy for anticancer therapy” (RSC Med Chem, 2024).

Assays:
[1] = tested on: PC-3; test: Antiproliferative activity against human PC-3 cells assessed as reduction in cell viability measured after 48 hrs by MTT assay; assay type: functional, cell-based; conditions: PC-3, 48 h
Method in brief: (§1)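 Cells were grown at 37 °C in 5% CO2 in medium with 10% FBS: RPMI-1640 for A549, DU-145 and HepG2, and DMEM/F12 for PC-3. They were seeded at 5×10^3/well. At 70–80% confluence they were exposed to a concentration range diluted from a 60 mM DMSO stock for 48 h at 37 °C, with 0.1% DMSO as vehicle. MTT 5 mg/mL stock was added for 4 h, formazan dissolved in DMSO, A570 read, and % inhibition calculated against control. IC50 was taken from the concentration series.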

[2] = tested on: HepG2; test: Antiproliferative activity against human HepG2 cells assessed as reduction in cell viability measured after 48 hrs by MTT assay; assay type: functional, cell-based; conditions: HepG2, 48 h; method in brief: as §1
[3] = tested on: DU-145; test: Antiproliferative activity against human DU-145 cells assessed as reduction in cell viability measured after 48 hrs by MTT assay; assay type: functional, cell-based; conditions: DU-145, 48 h; method in brief: as §1
[4] = Cytotoxicity against African green monkey Vero cells assessed as reduction in cell viability measured after 48 hrs by MTT assay; assay type: toxicity, cell-based; conditions: African green monkey (Chlorocebus sabaeus)
[5] = Selectivity index, ratio of IC50 for cytotoxicity against African green monkey Vero cells to IC50 for antiproliferative activity against human PC-3 cells; assay type: toxicity, cell-based; conditions: Vero cells versus PC-3 cells, read-out: Ratio IC50
[6] = Selectivity index, ratio of IC50 for cytotoxicity against African green monkey Vero cells to IC50 for antiproliferative activity against human HepG2 cells; assay type: toxicity, cell-based; conditions: Vero cells versus HepG2 cells, read-out: Ratio IC50
[7] = Selectivity index, ratio of IC50 for cytotoxicity against African green monkey Vero cells to IC50 for antiproliferative activity against human DU-145 cells; assay type: toxicity, cell-based; conditions: Vero cells versus DU-145 cells, read-out: Ratio IC50
[8] = tested on: A549; test: Antiproliferative activity against human A549 cells assessed as reduction in cell viability measured after 48 hrs by MTT assay; assay type: functional, cell-based; conditions: A549, 48 h; method in brief: as §1
[9] = Selectivity index, ratio of IC50 for cytotoxicity against African green monkey Vero cells to IC50 for antiproliferative activity against human A549 cells; assay type: toxicity, cell-based; conditions: Vero cells versus A549 cells, read-out: Ratio IC50
[10] = molecular target: Epidermal growth factor receptor (Homo sapiens, UniProt P00533); test: Inhibition of wild type EGFR (unknown origin) incubated for 40 mins by Kinase Glo Max reagent based luminescence analysis
[11] = molecular target: Epidermal growth factor receptor (Homo sapiens, UniProt P00533, T790M); test: Inhibition of EGFR T790M mutant (unknown origin) incubated for 40 mins by Kinase Glo Max reagent based luminescence analysis
[12] = tested on: HepG2; test: Induction of cell cycle arrest in human HepG2 cells assessed as accumulation of cell debris at 0.11 uM incubated for 24 hrs by propidium iodide staining based flow cytometry (reference value: 0.12%); assay type: functional
Method in brief: (§2)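 HepG2 cells were seeded, incubated overnight at 37 °C and, at 70–80% confluence, treated 24 h with 0.11, 0.22 or 0.44 µM in fresh medium; untreated cells served as control. Cells were then digested, washed in PBS and fixed in pre-cooled 75% ethanol at 4 °C for over 18 h. Staining used propidium iodide 50 µg/mL plus RNase 50 µg/mL for 30 min at 37 °C, and DNA content was read by flow cytometry.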

[13] = tested on: HepG2; test: Induction of cell cycle arrest in human HepG2 cells assessed as accumulation of cells at G0/G1 phase at 0.11 uM incubated for 24 hrs by propidium iodide staining based flow cytometry (reference value: 35.61%); assay type: functional; method in brief: as §2
[14] = tested on: HepG2; test: Induction of cell cycle arrest in human HepG2 cells assessed as accumulation of cells at G2/M phase at 0.11 uM incubated for 24 hrs by propidium iodide staining based flow cytometry (reference value: 18.81%); assay type: functional; method in brief: as §2
[15] = tested on: HepG2; test: Induction of cell cycle arrest in human HepG2 cells assessed as accumulation of cells at S phase at 0.11 uM incubated for 24 hrs by propidium iodide staining based flow cytometry (reference value: 46.98%); assay type: functional; method in brief: as §2
[16] = tested on: HepG2; test: Induction of cell cycle arrest in human HepG2 cells assessed as accumulation of cell debris at […] incubated for 24 hrs by propidium iodide staining based flow cytometry (reference value: 0.12%); assay type: functional; conditions: dose 0.22 µM
[17] = tested on: HepG2; test: Induction of cell cycle arrest in human HepG2 cells assessed as accumulation of cells at G0/G1 phase at […] incubated for 24 hrs by propidium iodide staining based flow cytometry (reference value: 35.61%); assay type: functional; conditions: dose 0.22 µM
[18] = tested on: HepG2; test: Induction of cell cycle arrest in human HepG2 cells assessed as accumulation of cells at G2/M phase at […] incubated for 24 hrs by propidium iodide staining based flow cytometry (reference value: 18.81%); assay type: functional; conditions: dose 0.22 µM
[19] = tested on: HepG2; test: Induction of cell cycle arrest in human HepG2 cells assessed as accumulation of cells at S phase at […] incubated for 24 hrs by propidium iodide staining based flow cytometry (reference value: 46.98%); assay type: functional; conditions: dose 0.22 µM
[20] = tested on: HepG2; test: Induction of cell cycle arrest in human HepG2 cells assessed as accumulation of cell debris at 0.44 uM incubated for 24 hrs by propidium iodide staining based flow cytometry (reference value: 0.12%); assay type: functional; method in brief: as §2
[21] = tested on: HepG2; test: Induction of cell cycle arrest in human HepG2 cells assessed as accumulation of cells at G0/G1 phase at 0.44 uM incubated for 24 hrs by propidium iodide staining based flow cytometry (reference value: 35.61%); assay type: functional; method in brief: as §2
[22] = tested on: HepG2; test: Induction of cell cycle arrest in human HepG2 cells assessed as accumulation of cells at G2/M phase at 0.44 uM incubated for 24 hrs by propidium iodide staining based flow cytometry (reference value: 18.81%); assay type: functional; method in brief: as §2
[23] = tested on: HepG2; test: Induction of cell cycle arrest in human HepG2 cells assessed as accumulation of cells at S phase at 0.44 uM incubated for 24 hrs by propidium iodide staining based flow cytometry (reference value: 46.98%); assay type: functional; method in brief: as §2
[24] = tested on: HepG2; test: Induction of apoptosis in human HepG2 cells assessed as viable cells at 0.11 uM incubated for 24 hrs by AnnexinV-FITC/PI staining based flow cytometry (reference value: 96.94%); assay type: functional; conditions: read-out: Activity
[25] = tested on: HepG2; test: Induction of apoptosis in human HepG2 cells assessed as early apoptotic cells at 0.11 uM incubated for 24 hrs by AnnexinV-FITC/PI staining based flow cytometry (reference value: 2.91%); assay type: functional
[26] = tested on: HepG2; test: Induction of apoptosis in human HepG2 cells assessed as late apoptotic cells at 0.11 uM incubated for 24 hrs by AnnexinV-FITC/PI staining based flow cytometry (reference value: 0.032%); assay type: functional
[27] = tested on: HepG2; test: Induction of apoptosis in human HepG2 cells assessed as necrotic cells at 0.11 uM incubated for 24 hrs by AnnexinV-FITC/PI staining based flow cytometry (reference value: 0.12%); assay type: functional
[28] = tested on: HepG2; test: Induction of apoptosis in human HepG2 cells assessed as viable cells at […] incubated for 24 hrs by AnnexinV-FITC/PI staining based flow cytometry (reference value: 96.94%); assay type: functional; conditions: dose 0.22 µM, read-out: Activity
[29] = tested on: HepG2; test: Induction of apoptosis in human HepG2 cells assessed as early apoptotic cells at […] incubated for 24 hrs by AnnexinV-FITC/PI staining based flow cytometry (reference value: 2.91%); assay type: functional; conditions: dose 0.22 µM
[30] = tested on: HepG2; test: Induction of apoptosis in human HepG2 cells assessed as late apoptotic cells at […] incubated for 24 hrs by AnnexinV-FITC/PI staining based flow cytometry (reference value: 0.032%); assay type: functional; conditions: dose 0.22 µM
[31] = tested on: HepG2; test: Induction of apoptosis in human HepG2 cells assessed as necrotic cells at […] incubated for 24 hrs by AnnexinV-FITC/PI staining based flow cytometry (reference value: 0.12%); assay type: functional; conditions: dose 0.22 µM
[32] = tested on: HepG2; test: Induction of apoptosis in human HepG2 cells assessed as viable cells at 0.44 uM incubated for 24 hrs by AnnexinV-FITC/PI staining based flow cytometry (reference value: 96.94%); assay type: functional; conditions: read-out: Activity
[33] = tested on: HepG2; test: Induction of apoptosis in human HepG2 cells assessed as early apoptotic cells at 0.44 uM incubated for 24 hrs by AnnexinV-FITC/PI staining based flow cytometry (reference value: 2.91%); assay type: functional
[34] = tested on: HepG2; test: Induction of apoptosis in human HepG2 cells assessed as late apoptotic cells at 0.44 uM incubated for 24 hrs by AnnexinV-FITC/PI staining based flow cytometry (reference value: 0.032%); assay type: functional
[35] = tested on: HepG2; test: Induction of apoptosis in human HepG2 cells assessed as necrotic cells at 0.44 uM incubated for 24 hrs by AnnexinV-FITC/PI staining based flow cytometry (reference value: 0.12%); assay type: functional

Chain of Epidermal growth factor receptor (Homo sapiens, UniProt P00533) (P00533 whole entry): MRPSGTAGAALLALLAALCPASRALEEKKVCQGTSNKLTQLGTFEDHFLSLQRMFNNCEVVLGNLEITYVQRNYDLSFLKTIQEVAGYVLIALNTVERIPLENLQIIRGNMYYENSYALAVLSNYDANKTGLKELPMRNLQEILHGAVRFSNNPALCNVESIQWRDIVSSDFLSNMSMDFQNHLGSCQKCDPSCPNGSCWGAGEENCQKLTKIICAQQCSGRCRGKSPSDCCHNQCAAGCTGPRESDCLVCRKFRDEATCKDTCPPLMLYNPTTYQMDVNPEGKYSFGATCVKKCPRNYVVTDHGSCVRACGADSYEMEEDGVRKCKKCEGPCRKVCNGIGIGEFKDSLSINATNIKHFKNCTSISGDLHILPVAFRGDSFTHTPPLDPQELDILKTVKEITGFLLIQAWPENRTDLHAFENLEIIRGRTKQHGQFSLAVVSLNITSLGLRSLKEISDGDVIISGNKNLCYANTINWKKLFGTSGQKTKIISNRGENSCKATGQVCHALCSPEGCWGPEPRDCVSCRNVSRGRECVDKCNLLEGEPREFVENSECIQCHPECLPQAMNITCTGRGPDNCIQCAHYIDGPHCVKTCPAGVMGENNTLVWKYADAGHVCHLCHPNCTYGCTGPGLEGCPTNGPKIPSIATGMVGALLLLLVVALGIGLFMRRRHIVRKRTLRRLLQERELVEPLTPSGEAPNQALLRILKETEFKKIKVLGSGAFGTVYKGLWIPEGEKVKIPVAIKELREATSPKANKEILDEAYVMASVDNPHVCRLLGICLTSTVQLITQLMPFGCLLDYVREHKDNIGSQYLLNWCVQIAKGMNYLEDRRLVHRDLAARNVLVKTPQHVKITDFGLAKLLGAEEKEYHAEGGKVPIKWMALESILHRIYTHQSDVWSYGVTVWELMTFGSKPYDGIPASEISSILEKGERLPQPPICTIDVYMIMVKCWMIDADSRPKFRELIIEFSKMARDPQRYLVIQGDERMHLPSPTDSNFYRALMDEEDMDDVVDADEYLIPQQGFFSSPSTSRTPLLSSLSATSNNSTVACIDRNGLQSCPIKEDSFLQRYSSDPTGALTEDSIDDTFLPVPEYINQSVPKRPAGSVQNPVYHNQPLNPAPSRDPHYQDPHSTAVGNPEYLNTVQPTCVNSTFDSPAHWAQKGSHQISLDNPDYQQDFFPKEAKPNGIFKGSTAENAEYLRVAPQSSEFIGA
Chain of Epidermal growth factor receptor (Homo sapiens, UniProt P00533, T790M) (P00533 25-1210 T790M limits assumed): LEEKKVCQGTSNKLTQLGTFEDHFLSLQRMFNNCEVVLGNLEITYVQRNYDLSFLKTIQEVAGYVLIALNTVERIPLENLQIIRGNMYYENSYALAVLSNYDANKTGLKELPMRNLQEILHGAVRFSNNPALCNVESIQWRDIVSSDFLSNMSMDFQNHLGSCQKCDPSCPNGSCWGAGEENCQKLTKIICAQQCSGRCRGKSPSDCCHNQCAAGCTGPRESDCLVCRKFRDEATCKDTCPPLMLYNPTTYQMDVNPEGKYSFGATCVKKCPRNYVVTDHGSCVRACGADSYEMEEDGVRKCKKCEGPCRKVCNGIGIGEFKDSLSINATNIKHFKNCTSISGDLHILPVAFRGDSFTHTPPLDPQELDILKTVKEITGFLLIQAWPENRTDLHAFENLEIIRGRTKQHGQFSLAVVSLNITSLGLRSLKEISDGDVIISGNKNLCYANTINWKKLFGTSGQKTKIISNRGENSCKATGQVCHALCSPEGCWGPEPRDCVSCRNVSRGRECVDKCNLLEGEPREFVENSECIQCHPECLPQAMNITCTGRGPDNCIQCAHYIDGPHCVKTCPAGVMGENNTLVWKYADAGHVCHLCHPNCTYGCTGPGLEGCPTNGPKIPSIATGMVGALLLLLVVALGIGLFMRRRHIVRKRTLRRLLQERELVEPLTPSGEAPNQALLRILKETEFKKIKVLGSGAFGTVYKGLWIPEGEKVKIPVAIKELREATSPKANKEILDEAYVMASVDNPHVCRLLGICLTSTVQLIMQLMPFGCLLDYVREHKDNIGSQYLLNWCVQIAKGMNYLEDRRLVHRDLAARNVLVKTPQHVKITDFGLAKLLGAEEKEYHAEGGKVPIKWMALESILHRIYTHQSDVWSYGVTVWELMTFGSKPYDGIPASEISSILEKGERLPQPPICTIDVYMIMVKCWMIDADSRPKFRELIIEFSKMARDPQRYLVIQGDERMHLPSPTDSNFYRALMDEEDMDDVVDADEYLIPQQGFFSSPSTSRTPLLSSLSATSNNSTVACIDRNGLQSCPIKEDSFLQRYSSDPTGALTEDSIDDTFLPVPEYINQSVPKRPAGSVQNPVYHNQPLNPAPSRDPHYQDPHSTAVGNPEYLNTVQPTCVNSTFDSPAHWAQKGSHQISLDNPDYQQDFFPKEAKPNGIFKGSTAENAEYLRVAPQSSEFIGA

O=[N+]([O-])c1ccc(-c2nc(-c3ccc(-c4nc(-c5nnc(-c6ccncc6)o5)c[nH]4)cc3)no2)cc1
IC50 [1]: 2.23 µM
IC50 [2]: 5.33 µM
IC50 [3]: 3.81 µM
IC50 at 48 h [4]: > 24 µM
selectivity ratio [5]: 8.96
selectivity ratio [6]: 4.5
selectivity ratio [7]: 6.29

Brc1ccc(-c2nc(-c3ccc(-c4nc(-c5nnc(-c6ccncc6)o5)c[nH]4)cc3)no2)cc1
IC50 [1]: 3.47 µM
IC50 [8]: 2.68 µM
IC50 [2]: 3.76 µM
IC50 [3]: 4.25 µM
IC50 at 48 h [4]: > 20 µM
selectivity ratio [5]: 5.34
selectivity ratio [9]: 7.46
selectivity ratio [6]: 5.31
selectivity ratio [7]: 4.7

CN(C)c1ccc(-c2nc(-c3ccc(-c4nc(-c5nnc(-c6ccncc6)o5)c[nH]4)cc3)no2)cc1
IC50 [1]: 2.19 µM
IC50 [8]: 1.98 µM
IC50 [2]: 1.78 µM
IC50 [3]: 2.49 µM
IC50 at 48 h [4]: > 16 µM
selectivity ratio [5]: 7.3
selectivity ratio [9]: 8.08
selectivity ratio [6]: 9.03
selectivity ratio [7]: 6.42

COc1cc(-c2nc(-c3ccc(-c4nc(-c5nnc(-c6ccncc6)o5)c[nH]4)cc3)no2)cc(OC)c1OC
IC50 [1]: 0.12 µM
IC50 [8]: 0.13 µM
IC50 [2]: 0.11 µM
IC50 [3]: 0.43 µM
IC50 at 48 h [4]: > 14 µM
selectivity ratio [5]: 117
selectivity ratio [9]: 108
selectivity ratio [6]: 127
selectivity ratio [7]: 32.5
IC50 [10]: 0.102 µM
IC50 [11]: 1.09 µM
Activity [12]: 0.71%
Activity [13]: 37.51%
Activity [14]: 23.99%
Activity [15]: 38.98%
Activity [16]: 6.72%
Activity [17]: 36.01%
Activity [18]: 34.03%
Activity [19]: 31.16%
Activity [20]: 41.32%
Activity [21]: 35.02%
Activity [22]: 47.32%
Activity [23]: 19.22%
viability at 0.11 µM [24]: 79.6%
Activity [25]: 11.32%
Activity [26]: 8.96%
Activity [27]: 0.14%
viability at […] [28]: 65.4%
Activity [29]: 12.33%
Activity [30]: 21.78%
Activity [31]: 0.456%
viability at 0.44 µM [32]: 53.3%
Activity [33]: 18.23%
Activity [34]: 27.92%
Activity [35]: 0.563%

Cc1ccc(-c2nc(-c3ccc(-c4nc(-c5nnc(-c6ccncc6)o5)c[nH]4)cc3)no2)cc1
IC50 [1]: 1.87 µM
IC50 [8]: 2.03 µM
IC50 [2]: 2.12 µM
IC50 [3]: 2.34 µM
IC50 at 48 h [4]: > 15 µM
selectivity ratio [5]: 8.02
selectivity ratio [9]: 7.38
selectivity ratio [6]: 7.1
selectivity ratio [7]: 6.41
